Experimental data published in ChEMBL document CHEMBL2146445, “Discovery of BIIB042, a Potent, Selective, and Orally Bioavailable γ-Secretase Modulator” (ACS Med Chem Lett, 2011).

What was measured:
Salmonella typhimurium = assay: Mutagenicity in Salmonella typhimurium; format: toxicity, organism-based; details: salmonella enterica subsp. enterica serovar typhimurium
Cynomolgus monkey = assay: Antialzheimer activity in cynomolgus monkey assessed as reduction in amyloid beta 42 level in plasma at 10 mg/kg, po at 5 hrs; format: functional, Macaca fascicularis; parameters: scale not given: the % may be the effect or the level left
[1] = target: Prostaglandin G/H synthase 1 (Homo sapiens, UniProt P23219); assay: Inhibition of COX1
Plasma [2] = assay: Fraction unbound in mouse plasma; format: ADME, cell-free
[3] = target: Voltage-gated inwardly rectifying potassium channel KCNH2 (Homo sapiens, UniProt Q12809); assay: Inhibition of human ERG by patch clamp assay
Method in brief: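 hERG was tested in an automated FastPatch patch-clamp assay, giving an EC50 readout.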

Gamma-secretase = assay: Modulation of gamma-secretase in human H4 cells expressing wild type APP assessed as reduction in amyloid beta42 level; format: cell-based
Cytochrome P450 1A2 = target: T1, Cytochrome P450 1A2 (Homo sapiens, UniProt P05177); assay: Inhibition of human CYP1A2; format: ADME
T1 sequence (P05177 whole entry): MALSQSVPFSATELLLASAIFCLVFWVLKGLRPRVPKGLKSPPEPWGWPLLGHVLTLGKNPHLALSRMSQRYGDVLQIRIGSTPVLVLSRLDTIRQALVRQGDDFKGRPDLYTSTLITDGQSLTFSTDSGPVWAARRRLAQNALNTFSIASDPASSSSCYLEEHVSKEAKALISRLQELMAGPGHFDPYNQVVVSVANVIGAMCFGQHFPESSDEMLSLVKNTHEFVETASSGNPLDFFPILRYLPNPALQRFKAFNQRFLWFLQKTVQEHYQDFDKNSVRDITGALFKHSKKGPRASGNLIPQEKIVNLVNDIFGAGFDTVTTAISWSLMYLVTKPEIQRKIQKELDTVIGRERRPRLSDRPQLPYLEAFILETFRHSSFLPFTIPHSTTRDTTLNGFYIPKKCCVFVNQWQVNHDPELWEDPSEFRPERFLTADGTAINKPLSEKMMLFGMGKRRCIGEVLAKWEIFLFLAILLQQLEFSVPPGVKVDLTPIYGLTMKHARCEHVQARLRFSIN

[4] = Apparent permeability across human Caco2 cells; format: ADME, cell-based; details: Caco-2
Rattus norvegicus = assay: Antialzheimer activity in Fischer rat assessed as reduction in amyloid beta 42 level in brain at 10 mg/kg, po; format: functional; parameters: scale not given: the % may be the effect or the level left
[5] = Modulation of gamma-secretase in CHO cells overexpressing APP V717 mutant assessed as reduction in amyloid beta42 level after 17 hrs by ELISA; format: cell-based; details: Cricetulus griseus
Method in brief: (§1)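 CHO cells overexpressing APP V717F; Aβ42, Aβ40 and Aβ38 quantified together in each well by multiplex Aβ ELISA. EC50 is the mean of at least two determinations.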

Plasma [6] = assay: Fraction unbound in dog plasma; format: ADME, cell-free, Canis lupus familiaris
Plasma [7] = assay: Plasma concentration in CF1 mouse at 10 mg/kg, po; format: ADME, organism-based; parameters: dose 10 mg/kg, route oral; details: in vivo
Method in brief: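 Wild-type (CF-1) mice given compound orally as a solution in ethanol:propylene glycol:10% solutol (1:1:8). Animals sacrificed 4 h post-dose; brain and plasma collected for drug exposure and Aβ levels.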

Brain = assay: Drug uptake in CF1 mouse brain at 10 mg/kg, po; format: ADME, organism-based; parameters: dose 10 mg/kg, route oral; details: in vivo, read-out: Drug uptake
Method in brief: (§2)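 Wild-type CF-1 mice received a single oral dose as a solution in ethanol:propylene glycol:10% solutol (1:1:8). Animals were sacrificed 4 h after dosing. Brain and plasma were collected for drug concentration and Aβ levels. Aβ change was expressed relative to vehicle-treated controls.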

Plasma [8] = assay: Fraction unbound in human plasma; format: ADME, cell-free
Plasma [9] = assay: Fraction unbound in monkey plasma; format: ADME, cell-free, Macaca mulatta; details: rhesus monkey
Plasma [10] = assay: Fraction unbound in rat plasma; format: ADME, cell-free
[11] = Modulation of gamma-secretase in CHO cells overexpressing APP V717 mutant assessed as increase in amyloid beta38 level after 17 hrs by ELISA; format: cell-based; details: Cricetulus griseus; method in brief: as §1
Cytochrome P450 2C19 = Cytochrome P450 2C19 (Homo sapiens, UniProt P33261); assay: Inhibition of human CYP2C19; format: ADME
Cytochrome P450 2C9 = Cytochrome P450 2C9 (Homo sapiens, UniProt P11712); assay: Inhibition of human CYP2C9; format: ADME
Mus musculus = assay: Antialzheimer activity in CF1 mouse assessed as reduction in amyloid beta 42 level in brain at 10 mg/kg, po; format: functional; parameters: scale not given: the % may be the effect or the level left; method in brief: as §2
Cytochrome P450 2D6 = Cytochrome P450 2D6 (Homo sapiens, UniProt P10635); assay: Inhibition of human CYP2D6; format: ADME
[12] = target: T2, Prostaglandin G/H synthase 2 (Homo sapiens, UniProt P35354); assay: Inhibition of COX2
T2 sequence (P35354 whole entry): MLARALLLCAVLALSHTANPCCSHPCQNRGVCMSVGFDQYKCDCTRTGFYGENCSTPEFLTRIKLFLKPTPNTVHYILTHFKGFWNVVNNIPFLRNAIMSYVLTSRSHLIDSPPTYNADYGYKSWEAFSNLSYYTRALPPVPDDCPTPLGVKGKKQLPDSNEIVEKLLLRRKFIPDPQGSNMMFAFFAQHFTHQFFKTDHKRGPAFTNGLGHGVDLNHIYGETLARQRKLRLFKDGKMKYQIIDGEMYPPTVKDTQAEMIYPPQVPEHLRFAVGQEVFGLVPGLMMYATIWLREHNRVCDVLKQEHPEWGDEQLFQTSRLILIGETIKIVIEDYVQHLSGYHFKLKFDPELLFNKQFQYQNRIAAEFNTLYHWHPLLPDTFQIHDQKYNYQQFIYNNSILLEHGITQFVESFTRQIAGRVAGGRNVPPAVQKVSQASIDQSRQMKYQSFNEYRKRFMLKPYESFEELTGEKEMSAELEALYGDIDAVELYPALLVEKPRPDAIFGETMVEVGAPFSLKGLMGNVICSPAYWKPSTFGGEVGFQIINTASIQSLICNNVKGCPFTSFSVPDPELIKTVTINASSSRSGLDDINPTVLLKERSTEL

Sequence of Cytochrome P450 2C19 (P33261 whole entry): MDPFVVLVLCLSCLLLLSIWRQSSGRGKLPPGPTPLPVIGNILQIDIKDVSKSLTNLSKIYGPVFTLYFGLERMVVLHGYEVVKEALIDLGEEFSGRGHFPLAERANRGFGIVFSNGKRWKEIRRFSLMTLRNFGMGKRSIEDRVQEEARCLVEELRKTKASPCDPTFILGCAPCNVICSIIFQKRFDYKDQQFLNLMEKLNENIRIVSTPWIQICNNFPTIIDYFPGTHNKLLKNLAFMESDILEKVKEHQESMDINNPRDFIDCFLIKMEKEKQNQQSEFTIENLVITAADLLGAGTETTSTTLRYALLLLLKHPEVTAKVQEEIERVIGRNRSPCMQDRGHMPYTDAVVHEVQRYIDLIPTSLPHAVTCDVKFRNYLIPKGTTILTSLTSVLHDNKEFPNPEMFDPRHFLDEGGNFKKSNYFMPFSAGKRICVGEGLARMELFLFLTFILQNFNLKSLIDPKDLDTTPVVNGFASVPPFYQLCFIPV
Sequence of Voltage-gated inwardly rectifying potassium channel KCNH2 (Q12809 whole entry): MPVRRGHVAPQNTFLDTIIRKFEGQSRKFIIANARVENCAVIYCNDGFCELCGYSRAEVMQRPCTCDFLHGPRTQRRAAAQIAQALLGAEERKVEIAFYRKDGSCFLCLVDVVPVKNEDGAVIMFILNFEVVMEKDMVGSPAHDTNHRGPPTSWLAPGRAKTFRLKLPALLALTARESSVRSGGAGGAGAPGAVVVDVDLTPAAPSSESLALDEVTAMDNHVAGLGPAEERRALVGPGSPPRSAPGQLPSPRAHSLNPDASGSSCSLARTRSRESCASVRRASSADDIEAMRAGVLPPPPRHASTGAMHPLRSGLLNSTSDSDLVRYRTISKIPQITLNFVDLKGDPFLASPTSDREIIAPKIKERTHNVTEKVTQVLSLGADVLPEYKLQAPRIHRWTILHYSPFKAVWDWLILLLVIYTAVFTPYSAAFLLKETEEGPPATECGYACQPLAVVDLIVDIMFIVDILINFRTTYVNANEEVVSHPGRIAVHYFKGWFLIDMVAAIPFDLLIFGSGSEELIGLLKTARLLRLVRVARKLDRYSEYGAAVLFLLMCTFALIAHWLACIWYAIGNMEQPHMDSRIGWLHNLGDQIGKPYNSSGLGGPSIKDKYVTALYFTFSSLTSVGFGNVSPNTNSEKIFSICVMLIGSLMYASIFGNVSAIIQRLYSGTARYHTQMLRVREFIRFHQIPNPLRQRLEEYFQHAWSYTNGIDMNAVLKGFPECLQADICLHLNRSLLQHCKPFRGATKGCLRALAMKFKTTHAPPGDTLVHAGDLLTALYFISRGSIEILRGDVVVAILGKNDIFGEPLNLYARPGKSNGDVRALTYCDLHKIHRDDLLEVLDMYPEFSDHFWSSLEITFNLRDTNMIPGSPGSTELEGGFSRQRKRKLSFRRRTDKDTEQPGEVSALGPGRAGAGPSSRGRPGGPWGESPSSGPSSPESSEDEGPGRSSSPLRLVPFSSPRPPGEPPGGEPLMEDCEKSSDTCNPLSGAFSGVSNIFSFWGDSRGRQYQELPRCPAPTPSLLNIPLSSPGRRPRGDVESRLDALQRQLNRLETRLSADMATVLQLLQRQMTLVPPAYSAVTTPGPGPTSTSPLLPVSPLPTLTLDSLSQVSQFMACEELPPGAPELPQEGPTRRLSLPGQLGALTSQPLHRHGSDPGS
Sequence of Cytochrome P450 2D6 (P10635 whole entry): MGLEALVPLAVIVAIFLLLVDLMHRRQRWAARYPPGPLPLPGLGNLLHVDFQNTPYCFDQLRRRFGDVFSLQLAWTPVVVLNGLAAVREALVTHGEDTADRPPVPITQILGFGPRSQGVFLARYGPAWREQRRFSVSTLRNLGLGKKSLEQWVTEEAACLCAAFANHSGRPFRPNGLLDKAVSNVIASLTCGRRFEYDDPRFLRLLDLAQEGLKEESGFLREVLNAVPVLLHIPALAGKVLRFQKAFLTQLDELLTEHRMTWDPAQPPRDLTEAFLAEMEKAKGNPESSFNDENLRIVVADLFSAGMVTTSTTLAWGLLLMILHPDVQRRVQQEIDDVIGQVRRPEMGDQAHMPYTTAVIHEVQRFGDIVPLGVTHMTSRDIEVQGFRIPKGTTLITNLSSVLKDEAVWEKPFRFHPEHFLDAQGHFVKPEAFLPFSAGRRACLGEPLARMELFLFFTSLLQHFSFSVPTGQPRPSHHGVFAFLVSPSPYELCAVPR
Sequence of Prostaglandin G/H synthase 1 (P23219 whole entry): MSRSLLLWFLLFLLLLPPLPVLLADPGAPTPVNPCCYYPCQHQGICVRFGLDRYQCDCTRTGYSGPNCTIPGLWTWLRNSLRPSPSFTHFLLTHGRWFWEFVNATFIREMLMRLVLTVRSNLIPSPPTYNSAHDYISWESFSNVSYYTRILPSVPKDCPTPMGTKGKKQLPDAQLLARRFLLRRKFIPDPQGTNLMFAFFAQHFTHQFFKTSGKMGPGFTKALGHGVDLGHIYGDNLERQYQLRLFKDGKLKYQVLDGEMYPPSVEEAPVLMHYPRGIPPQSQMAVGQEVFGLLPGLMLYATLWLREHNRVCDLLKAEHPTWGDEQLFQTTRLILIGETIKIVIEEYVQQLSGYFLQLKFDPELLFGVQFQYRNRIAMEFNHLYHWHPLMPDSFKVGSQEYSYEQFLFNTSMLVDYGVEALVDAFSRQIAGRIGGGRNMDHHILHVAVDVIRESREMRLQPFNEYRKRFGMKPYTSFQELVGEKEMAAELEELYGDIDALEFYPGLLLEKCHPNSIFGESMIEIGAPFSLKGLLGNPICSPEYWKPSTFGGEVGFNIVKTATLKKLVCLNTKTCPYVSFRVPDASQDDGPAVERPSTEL
Sequence of Cytochrome P450 2C9 (P11712 whole entry): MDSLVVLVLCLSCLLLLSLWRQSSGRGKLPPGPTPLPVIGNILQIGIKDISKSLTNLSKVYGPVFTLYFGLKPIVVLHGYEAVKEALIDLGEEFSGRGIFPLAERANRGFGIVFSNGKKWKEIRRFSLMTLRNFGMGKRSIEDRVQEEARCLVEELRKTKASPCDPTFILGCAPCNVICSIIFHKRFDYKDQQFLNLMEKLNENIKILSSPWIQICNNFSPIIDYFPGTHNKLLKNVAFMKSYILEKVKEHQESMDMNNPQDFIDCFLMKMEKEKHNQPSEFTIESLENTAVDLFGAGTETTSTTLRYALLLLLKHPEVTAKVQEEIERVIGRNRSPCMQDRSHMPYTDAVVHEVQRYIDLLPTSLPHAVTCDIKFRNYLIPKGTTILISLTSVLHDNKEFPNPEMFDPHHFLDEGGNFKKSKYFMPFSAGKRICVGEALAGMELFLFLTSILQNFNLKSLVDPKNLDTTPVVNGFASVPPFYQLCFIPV

## CC1CCN([C@H](c2ccc(F)cc2)c2ccc([C@@H](C)C(=O)O)cc2-c2ccc(C(F)(F)F)cc2)CC1
Salmonella typhimurium
  Activity: Non-toxic
Cynomolgus monkey
  Activity: 30%
[1]
  IC50: 35 µM
Plasma [2]
  Fu: < 0.1%
[3]
  EC50: 15 µM
Gamma-secretase
  EC50: 0.07 µM
Cytochrome P450 1A2
  IC50: > 35 µM
[4]
  Papp: 43.8 ×10⁻⁶ cm/s
Rattus norvegicus
  Activity: 30%
[5]
  EC50: 0.17 µM
Plasma [6]
  Fu: < 0.1%
Plasma [7]
  concentration: 10 µM
Brain
  concentration: 4.6 µM
Plasma [8]
  Fu: < 0.1%
Plasma [9]
  Fu: < 0.1%
Plasma [10]
  Fu: < 0.1%
[11]
  EC50: 0.15 µM
Cytochrome P450 2C19
  IC50: > 35 µM
Cytochrome P450 2C9
  IC50: > 35 µM
Mus musculus
  Activity: 40%
Cytochrome P450 2D6
  IC50: > 35 µM
[12]
  IC50: 27 µM
